According to ChEMBL document CHEMBL5661985, “In silico design of novel probes for the atypical opioid receptor MRGPRX2” (Nat Chem Biol, 2017):
pEC50: −log10 of the molar value. The source made the active and inactive calls. No cut-off for these calls is given here. Where a SMILES comes first, the peptide text is derived from it.

Tests used:
[1] = biological target: T1, Mas-related G-protein coupled receptor member X2 (Homo sapiens, UniProt Q96LB1); assay: Agonist activity at N-terminal Flag-tagged human MRGPRX2 receptor expressed in tetracycline-induced FLP-IN/T-REX 293 cells assessed as increase in intracellular calcium release by FLIPR assay; format: functional, cell-based; details: read-out: pEC50 (converted)
T1 sequence (Q96LB1 whole entry): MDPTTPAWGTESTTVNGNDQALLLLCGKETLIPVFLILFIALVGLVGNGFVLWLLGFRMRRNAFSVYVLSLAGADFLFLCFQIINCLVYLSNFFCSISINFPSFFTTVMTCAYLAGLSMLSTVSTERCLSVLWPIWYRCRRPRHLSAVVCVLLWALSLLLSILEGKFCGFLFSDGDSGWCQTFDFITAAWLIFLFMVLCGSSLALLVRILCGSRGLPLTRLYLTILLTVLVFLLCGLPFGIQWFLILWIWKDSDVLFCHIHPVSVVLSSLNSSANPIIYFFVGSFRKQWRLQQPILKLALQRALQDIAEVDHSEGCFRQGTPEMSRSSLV

[2] = biological target: T1, Mas-related G-protein coupled receptor member X2; assay: Agonist activity at MRGPRX2 (unknown origin) expressed in HTLA cells assessed as induction of beta-arrestin 2 recruitment incubated for 18 to 24 hrs by PRESTO-Tango assay; format: functional, cell-based
HTLA = assay: Agonist activity at […] expressed in HTLA cells assessed as induction of beta-arrestin 2 recruitment incubated for 18 to 24 hrs by PRESTO-Tango assay; format: cell-based; details: Rodentia, filed as agonist, time 18-24 hrs
In short: (§1)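 β-arrestin2 recruitment by PRESTO-Tango: HTLA cells transiently transfected (calcium phosphate) with codon-optimized MRGPRX2-Tango (WT or point mutant) or MRGPRB2-Tango, plated next day 20,000 cells/well on poly-L-lysine; drug in HBSS/20 mM HEPES/0.3% BSA pH 7.4 for 18–24 h; Bright-Glo luminescence (RLU); curves n=3 in triplicate, mutants n=4 in triplicate.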

Flp-In-T-REx-293 = assay: Agonist activity at rodent MRGPRB2 receptor expressed in tetracycline-induced FLP-IN/T-REX 293 cells assessed as increase in intracellular calcium release at 0.003 to 100000 nM by FLIPR assay; format: cell-based; details: Rodentia, filed as agonist, dose 0.003-100000 nM
[3] = biological target: T2, Mas-related G-protein coupled receptor member X2 (Homo sapiens) (UniProt Q96LB1); assay: Agonist activity at MRGPRX2 receptor in human LAD2 cells assessed as increase in intracellular calcium release by FLIPR assay; format: functional, cell-based; details: filed as agonist
T2 sequence (whole entry): T1 sequence (Q96LB1 whole entry)
In short: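 LAD2 human mast cells seeded 50,000/well in Tyrode's buffer with calcium dye, 1 h before drug; 10 s baseline, drug added, fluorescence followed 120 s; expressed as fold calcium release over baseline; n=3 in triplicate.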

[4] = biological target: T2, Mas-related G-protein coupled receptor member X2 (Homo sapiens); assay: Agonist activity at MRGPRX2 receptor in human LAD2 cells transfected with MRGPRX2 siRNA assessed as increase in degranulation incubated for 30 mins by beta-hexosaminidase assay; format: functional, cell-based
In short: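 LAD2 cells (1.2 million/well) transfected with 25 nM MRGPRX2 siRNA pool or non-targeting pool, 72 h; 200,000 cells taken for β-hexosaminidase assay with EC80 concentration of agonist, 30 min 37°C; knockdown checked by qRT-PCR on 1 million cells; fold change % degranulation versus DMSO; two-way ANOVA with Sidak test.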

[5] = biological target: T2, Mas-related G-protein coupled receptor member X2 (Homo sapiens); assay: Agonist activity at MRGPRX2 (unknown origin) expressed in HTLA cells assessed as induction of beta-arrestin 2 recruitment at 10 uM incubated for 18 to 24 hrs by PRESTO-Tango assay; format: functional, cell-based; details: filed as agonist, time 18-24 hrs; in short: as §1
[6] = biological target: G-protein coupled receptor 15 (Homo sapiens) (UniProt P49685); assay: Agonist activity at GPR15 receptor (unknown origin); format: functional
In short: (§2)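 PRESTO-Tango β-arrestin2 recruitment; HTLA cells (HEK-T stably expressing β-arrestin2-TEV and tTA-dependent luciferase) transfected by calcium phosphate with receptor-Tango construct, replated next day at 20,000 cells/well; compounds in HBSS/20 mM HEPES/0.3% BSA pH 7.4, 18–24 h; Bright-Glo luminescence after 15 min RT, read as RLU; ≥2-fold over basal scored active.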

[7] = biological target: Beta-1 adrenergic receptor (Homo sapiens) (UniProt P08588); assay: Agonist activity at ADRB1 receptor (unknown origin); format: functional; in short: as §2
[8] = biological target: 5-hydroxytryptamine receptor 1A (Homo sapiens) (UniProt P08908); assay: Agonist activity at HTR1A receptor (unknown origin); format: functional; in short: as §2
[9] = biological target: T2, Mas-related G-protein coupled receptor member X2 (Homo sapiens); assay: Agonist activity at N-terminal Flag-tagged human MRGPRX2 receptor expressed in tetracycline-induced FLP-IN/T-REX 293 cells assessed as increase in intracellular calcium release <100 uM by FLIPR assay; format: functional, cell-based; details: filed as agonist
In short: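 FLIPR calcium: FLP-IN/T-REX HEK-293-T stable line with N-terminal FLAG codon-optimized receptor, induced 24 h with 1 μg/mL tetracycline in 1% dialyzed FBS (uninduced cells as control); FLIPR calcium dye plus 2.5 mM probenecid 1 h 37°C; 10 s baseline, then drug in HBSS/20 mM HEPES/probenecid pH 7.4, 16-point curve 10 μM to 0.003 nM; fluorescence 120 s; fold over basal, n=3 triplicate.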

[10] = biological target: Prosaposin receptor GPR37 (Homo sapiens) (UniProt O15354); assay: Agonist activity at GPR37 receptor (unknown origin); format: functional; in short: as §2
[11] = biological target: Alpha-1B adrenergic receptor (Homo sapiens) (UniProt P35368); assay: Agonist activity at ADRA1B receptor (unknown origin); format: functional; in short: as §2
[12] = biological target: T2, Mas-related G-protein coupled receptor member X2 (Homo sapiens); assay: Agonist activity at MRGPRX2 (unknown origin) expressed in HTLA cells assessed as induction of beta-arrestin 2 recruitment <100 uM incubated for 18 to 24 hrs by PRESTO-Tango assay; format: functional, cell-based; details: filed as agonist, time 18-24 hrs; in short: as §1
[13] = biological target: 5-hydroxytryptamine receptor 2A (Homo sapiens) (UniProt P28223); assay: Agonist activity at HTR2 receptor (unknown origin); format: functional; in short: as §2
[14] = biological target: Gastrin-releasing peptide receptor (Homo sapiens) (UniProt P30550); assay: Agonist activity at GRPR (unknown origin); format: functional; in short: as §2
[15] = biological target: D(4) dopamine receptor (Homo sapiens) (UniProt P21917); assay: Agonist activity at DRD4 receptor (unknown origin); format: functional; in short: as §2
[16] = biological target: Type-1 angiotensin II receptor (Homo sapiens) (UniProt P30556); assay: Agonist activity at AGTR1 receptor (unknown origin); format: functional; in short: as §2
[17] = biological target: Alpha-1A adrenergic receptor (Homo sapiens) (UniProt P35348); assay: Agonist activity at ADRA1A receptor (unknown origin); format: functional; in short: as §2
[18] = biological target: Alpha-2C adrenergic receptor (Homo sapiens) (UniProt P18825); assay: Agonist activity at ADRA2C receptor (unknown origin); in short: as §2
[19] = biological target: Pituitary adenylate cyclase-activating polypeptide type I receptor (Homo sapiens) (UniProt P41586); assay: Agonist activity at ADCYAP1 receptor (unknown origin); in short: as §2
[20] = biological target: Melanin-concentrating hormone receptor 2 (Homo sapiens) (UniProt Q969V1); assay: Agonist activity at MCHR2 receptor (unknown orgini); format: functional; in short: as §2
[21] = biological target: Muscarinic acetylcholine receptor M2 (Homo sapiens) (UniProt P08172); assay: Agonist activity at CHRM2 receptor (unknown origin); format: functional; in short: as §2
[22] = biological target: Lutropin-choriogonadotropic hormone receptor (Homo sapiens) (UniProt P22888); assay: Agonist activity at LHCGR (unknown origin); format: functional; in short: as §2
[23] = biological target: Glucose-dependent insulinotropic receptor (Homo sapiens) (UniProt Q8TDV5); assay: Agonist activity at GPR119 receptor (unknown origin); format: functional; in short: as §2
[24] = biological target: Proteinase-activated receptor 2 (Homo sapiens) (UniProt P55085); assay: Agonist activity at F2R-L1 receptor (unknown origin); in short: as §2
[25] = biological target: Alpha-1D adrenergic receptor (Homo sapiens) (UniProt P25100); assay: Agonist activity at ADRA1D receptor (unknown origin); format: functional; in short: as §2
[26] = biological target: Beta-3 adrenergic receptor (Homo sapiens) (UniProt P13945); assay: Agonist activity at ADRB3 receptor (unknown origin); format: functional; in short: as §2
[27] = biological target: Cannabinoid receptor 2 (Homo sapiens) (UniProt P34972); assay: Agonist activity at CNR2 receptor (unknown origin); format: functional; in short: as §2
[28] = biological target: Glucagon-like peptide 1 receptor (Homo sapiens) (UniProt P43220); assay: Agonist activity at GLP1R (unknown origin); format: functional; in short: as §2
Glucagon-like peptide 1 receptor (Homo sapiens), sequence (P43220 whole entry): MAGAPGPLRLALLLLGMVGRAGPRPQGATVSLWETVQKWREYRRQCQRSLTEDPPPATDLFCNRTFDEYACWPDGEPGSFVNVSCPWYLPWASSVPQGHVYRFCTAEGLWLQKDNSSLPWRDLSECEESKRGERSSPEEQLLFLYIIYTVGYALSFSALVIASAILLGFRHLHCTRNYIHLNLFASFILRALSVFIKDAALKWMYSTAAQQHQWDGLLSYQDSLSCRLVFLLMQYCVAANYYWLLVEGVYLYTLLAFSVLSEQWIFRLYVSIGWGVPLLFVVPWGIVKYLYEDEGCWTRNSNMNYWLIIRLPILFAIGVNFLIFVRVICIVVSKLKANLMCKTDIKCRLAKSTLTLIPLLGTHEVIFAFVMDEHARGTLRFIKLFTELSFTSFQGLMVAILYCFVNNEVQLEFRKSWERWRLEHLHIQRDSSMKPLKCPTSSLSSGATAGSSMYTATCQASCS

Pituitary adenylate cyclase-activating polypeptide type I receptor (Homo sapiens), sequence (P41586 21-468 limits assumed): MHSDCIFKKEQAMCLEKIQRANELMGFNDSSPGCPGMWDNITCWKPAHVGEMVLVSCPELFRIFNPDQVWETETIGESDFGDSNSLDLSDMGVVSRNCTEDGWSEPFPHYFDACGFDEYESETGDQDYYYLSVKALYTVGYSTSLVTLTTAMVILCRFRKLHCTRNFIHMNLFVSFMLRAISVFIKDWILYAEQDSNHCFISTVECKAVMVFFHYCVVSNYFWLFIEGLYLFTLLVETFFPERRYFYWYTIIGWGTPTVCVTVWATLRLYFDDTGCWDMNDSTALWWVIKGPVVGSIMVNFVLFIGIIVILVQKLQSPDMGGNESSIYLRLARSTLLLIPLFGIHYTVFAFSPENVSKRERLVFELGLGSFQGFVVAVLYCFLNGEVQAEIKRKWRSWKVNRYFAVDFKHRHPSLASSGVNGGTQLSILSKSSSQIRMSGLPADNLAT
5-hydroxytryptamine receptor 2A (Homo sapiens), sequence (P28223 whole entry): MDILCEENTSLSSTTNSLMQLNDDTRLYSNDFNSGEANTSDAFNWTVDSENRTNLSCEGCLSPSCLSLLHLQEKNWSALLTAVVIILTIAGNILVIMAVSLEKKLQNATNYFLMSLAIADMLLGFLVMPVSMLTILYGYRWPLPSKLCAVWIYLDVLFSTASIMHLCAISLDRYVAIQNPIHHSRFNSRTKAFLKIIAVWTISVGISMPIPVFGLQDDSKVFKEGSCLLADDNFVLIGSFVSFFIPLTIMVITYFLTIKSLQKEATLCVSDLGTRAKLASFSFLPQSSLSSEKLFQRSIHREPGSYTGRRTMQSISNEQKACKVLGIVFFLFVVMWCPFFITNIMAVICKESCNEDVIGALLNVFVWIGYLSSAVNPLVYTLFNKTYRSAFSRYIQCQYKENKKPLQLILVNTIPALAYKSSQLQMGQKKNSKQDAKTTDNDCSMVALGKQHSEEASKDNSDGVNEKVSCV
D(4) dopamine receptor (Homo sapiens), sequence (P21917 whole entry): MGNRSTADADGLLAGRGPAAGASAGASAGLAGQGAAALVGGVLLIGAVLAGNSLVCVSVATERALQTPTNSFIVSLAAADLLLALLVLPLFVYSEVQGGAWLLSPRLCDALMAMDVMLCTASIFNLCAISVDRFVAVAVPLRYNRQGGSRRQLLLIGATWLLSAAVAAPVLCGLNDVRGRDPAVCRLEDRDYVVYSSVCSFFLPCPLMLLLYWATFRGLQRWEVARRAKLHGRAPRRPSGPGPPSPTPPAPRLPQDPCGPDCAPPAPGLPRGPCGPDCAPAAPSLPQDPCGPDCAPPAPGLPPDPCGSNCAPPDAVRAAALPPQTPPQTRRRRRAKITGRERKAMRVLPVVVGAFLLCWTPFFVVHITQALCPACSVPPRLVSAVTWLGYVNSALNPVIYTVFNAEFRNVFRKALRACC
Beta-1 adrenergic receptor (Homo sapiens), sequence (P08588 whole entry, looked up): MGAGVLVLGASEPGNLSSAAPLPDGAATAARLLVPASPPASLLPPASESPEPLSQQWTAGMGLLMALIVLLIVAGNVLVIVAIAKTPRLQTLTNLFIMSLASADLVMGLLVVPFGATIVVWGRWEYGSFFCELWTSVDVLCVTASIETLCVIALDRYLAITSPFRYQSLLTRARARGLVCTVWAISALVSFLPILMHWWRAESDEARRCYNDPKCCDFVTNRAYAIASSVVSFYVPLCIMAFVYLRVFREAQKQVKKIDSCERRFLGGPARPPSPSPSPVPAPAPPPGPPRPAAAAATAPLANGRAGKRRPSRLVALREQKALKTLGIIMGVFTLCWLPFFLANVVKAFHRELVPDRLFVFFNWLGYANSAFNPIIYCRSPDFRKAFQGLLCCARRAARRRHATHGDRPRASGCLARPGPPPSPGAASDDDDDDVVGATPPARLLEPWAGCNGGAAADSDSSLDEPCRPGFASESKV
Type-1 angiotensin II receptor (Homo sapiens), sequence (P30556 whole entry): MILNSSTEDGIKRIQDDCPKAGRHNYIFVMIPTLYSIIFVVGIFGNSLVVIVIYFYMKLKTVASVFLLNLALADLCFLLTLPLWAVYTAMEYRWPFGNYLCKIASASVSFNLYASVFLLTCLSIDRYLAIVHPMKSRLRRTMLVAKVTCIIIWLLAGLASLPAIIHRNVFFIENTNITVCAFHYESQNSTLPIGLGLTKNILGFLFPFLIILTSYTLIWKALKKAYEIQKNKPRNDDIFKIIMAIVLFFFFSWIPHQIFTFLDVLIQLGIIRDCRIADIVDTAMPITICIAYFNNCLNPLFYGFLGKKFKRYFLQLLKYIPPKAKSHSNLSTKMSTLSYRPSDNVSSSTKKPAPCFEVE
Proteinase-activated receptor 2 (Homo sapiens), sequence (P55085 whole entry): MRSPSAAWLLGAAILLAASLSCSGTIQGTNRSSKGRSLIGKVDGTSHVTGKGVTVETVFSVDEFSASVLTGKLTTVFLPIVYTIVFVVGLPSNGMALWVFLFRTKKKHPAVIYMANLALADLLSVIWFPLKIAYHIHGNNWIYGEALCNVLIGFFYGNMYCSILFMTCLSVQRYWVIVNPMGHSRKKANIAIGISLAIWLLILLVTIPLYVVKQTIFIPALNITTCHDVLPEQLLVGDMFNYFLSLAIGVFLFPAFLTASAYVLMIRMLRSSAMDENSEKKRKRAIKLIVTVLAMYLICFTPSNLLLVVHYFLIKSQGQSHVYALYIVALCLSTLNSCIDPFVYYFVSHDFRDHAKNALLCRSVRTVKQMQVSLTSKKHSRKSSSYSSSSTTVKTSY
Beta-3 adrenergic receptor (Homo sapiens), sequence (P13945 whole entry, looked up): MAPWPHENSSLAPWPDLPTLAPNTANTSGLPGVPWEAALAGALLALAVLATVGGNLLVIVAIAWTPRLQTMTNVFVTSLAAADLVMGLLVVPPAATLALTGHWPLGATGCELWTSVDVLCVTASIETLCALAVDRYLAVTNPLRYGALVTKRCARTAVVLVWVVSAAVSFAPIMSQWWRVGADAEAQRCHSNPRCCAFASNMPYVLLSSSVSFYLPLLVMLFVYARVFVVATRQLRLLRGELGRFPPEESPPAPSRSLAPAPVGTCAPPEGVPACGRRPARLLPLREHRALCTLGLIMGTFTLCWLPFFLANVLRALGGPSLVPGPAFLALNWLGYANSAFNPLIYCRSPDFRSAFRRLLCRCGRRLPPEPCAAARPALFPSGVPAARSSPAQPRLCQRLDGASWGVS
G-protein coupled receptor 15 (Homo sapiens), sequence (P49685 whole entry): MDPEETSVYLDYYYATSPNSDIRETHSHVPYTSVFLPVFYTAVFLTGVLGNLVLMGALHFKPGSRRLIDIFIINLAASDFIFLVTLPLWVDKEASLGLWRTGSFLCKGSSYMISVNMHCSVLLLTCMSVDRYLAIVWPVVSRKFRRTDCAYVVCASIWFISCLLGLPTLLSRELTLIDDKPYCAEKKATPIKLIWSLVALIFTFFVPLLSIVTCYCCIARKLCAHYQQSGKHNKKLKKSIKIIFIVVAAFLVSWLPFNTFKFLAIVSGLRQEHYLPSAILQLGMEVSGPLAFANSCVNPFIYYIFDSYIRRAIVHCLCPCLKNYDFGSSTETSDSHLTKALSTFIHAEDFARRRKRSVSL
Alpha-1B adrenergic receptor (Homo sapiens), sequence (P35368 whole entry): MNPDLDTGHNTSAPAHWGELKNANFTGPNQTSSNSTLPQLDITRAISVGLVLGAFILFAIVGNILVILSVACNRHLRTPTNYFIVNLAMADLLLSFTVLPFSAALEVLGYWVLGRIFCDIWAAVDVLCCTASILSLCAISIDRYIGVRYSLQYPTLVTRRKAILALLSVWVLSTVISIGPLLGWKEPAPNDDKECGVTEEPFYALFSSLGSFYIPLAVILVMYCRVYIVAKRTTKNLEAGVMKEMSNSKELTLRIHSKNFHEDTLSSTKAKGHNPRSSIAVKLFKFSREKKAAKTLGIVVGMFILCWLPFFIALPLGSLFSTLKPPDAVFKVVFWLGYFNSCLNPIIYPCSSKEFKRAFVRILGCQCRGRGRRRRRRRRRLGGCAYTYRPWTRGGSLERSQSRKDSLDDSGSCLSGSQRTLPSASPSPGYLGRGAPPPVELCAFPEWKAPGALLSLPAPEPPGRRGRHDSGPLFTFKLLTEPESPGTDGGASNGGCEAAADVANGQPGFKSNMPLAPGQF
Gastrin-releasing peptide receptor (Homo sapiens), sequence (P30550 whole entry, looked up): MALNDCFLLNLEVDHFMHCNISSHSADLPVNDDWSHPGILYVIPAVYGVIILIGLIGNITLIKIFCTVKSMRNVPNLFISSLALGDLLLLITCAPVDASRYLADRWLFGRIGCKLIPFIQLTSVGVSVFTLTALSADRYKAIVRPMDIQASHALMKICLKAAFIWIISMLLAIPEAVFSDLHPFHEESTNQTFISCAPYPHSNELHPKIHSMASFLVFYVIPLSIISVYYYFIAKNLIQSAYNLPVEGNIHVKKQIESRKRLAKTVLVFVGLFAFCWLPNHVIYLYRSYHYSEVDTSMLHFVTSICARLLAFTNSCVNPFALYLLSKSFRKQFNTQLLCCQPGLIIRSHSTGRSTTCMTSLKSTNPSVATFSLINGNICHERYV

`C[C@@H](O)[C@@H]1NC(=O)[C@H](CCCCN)NC(=O)[C@H](Cc2c[nH]c3ccccc23)NC(=O)[C@H](Cc2ccccc2)NC(=O)[C@H](Cc2ccccc2)NC(=O)[C@H](CC(N)=O)NC(=O)[C@H](CCCCN)NC(=O)[C@@H](NC(=O)[C@@H]2CCCN2)CSSC[C@@H](C(=O)N[C@@H](CCCCN)C(=O)O)NC(=O)[C@H](CO)NC(=O)[C@H](CO)NC(=O)[C@H](Cc2ccccc2)NC1=O` (HELM PEPTIDE1{P.C.K.N.F.F.W.K.T.F.S.S.C.K}$PEPTIDE1,PEPTIDE1,2:R3-13:R3$$$V2.0) was tested, and the EC50 [1] was 417 nM, the EC50 ([2]; read-out: pEC50 (converted)) was 145 nM and the Activity (HTLA) was “Active”. The Activity (Flp-In-T-REx-293) was “Active”.

`CN(C)C1CCN(c2cc(-c3ccccc3)nc3ccnn23)C1` (racemic) was tested, and the Activity [3] was “Active”, the Activity [4] was “inactive” and the Activity [5] was “Active”.

Molecule `COC1=CC2CN(C)CCC2C=C1` (configuration not stated) has an EC50 [1] of 1620 nM.

With `CN(C)[C@H]1CCN(c2cc(-c3ccccc3)nc3ccnn23)C1` [(S)-ZINC-3573] the Activity [6] was “inactive”, the Activity [7] was “inactive” and the Activity [8] was “inactive”. The Activity [9] was “Active”, the pEC50 ([2]; read-out: EC50) was less than 4.00 and the Activity [10] was “inactive”. For the same molecule, the Activity [11] was “inactive”, the Activity [12] was “Active” and the Activity [13] was “inactive”. The Activity [14] was “inactive”, the Activity [15] was “inactive” and the Activity [16] was “inactive”. For the same molecule, the Activity [17] was “inactive”, the Activity [18] was “inactive” and the Activity [19] was “inactive”. The Activity [20] was “inactive”, the Activity [21] was “inactive” and the Activity [22] was “inactive”. The Activity [23] was “inactive”, the Activity [24] was “inactive” and the Activity [25] was “inactive”. For the same molecule, the Activity [26] was “inactive”, the Activity [27] was “inactive” and the Activity [28] was “inactive”.
